# According to ChEMBL document CHEMBL1155175, “Salicylidene acylhydrazides that affect type III protein secretion in Salmonella enterica serovar typhimurium” (Antimicrob Agents Chemother, 2007):
# Activity calls are given as the source filed them. No cut-off for these calls is given here.
# Key:
# MDCK = experiment: Cytotoxicity against MDCK cells at 20 uM to 40 uM; type: cell-based, Canis lupus familiaris; settings: dog
# Salmonella typhimurium [1] = experiment: Antibacterial activity against Salmonella enterica serovar Typhimurium TT16729 at 20 uM to 40 uM; type: functional, organism-based; settings: Salmonella enterica subsp. enterica serovar Typhimurium
# Salmonella typhimurium [2] = experiment: Antibacterial activity against Salmonella enterica serovar Typhimurium TT16729 assessed as inhibition of SPI1 protein secretion T3SS-mediated invasion in MDCK cells at 20 uM; type: functional, organism-based; settings: Salmonella enterica subsp. enterica serovar Typhimurium
# Outline: (§1)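 Bacteria grown in LB (overnight, then 1:10 subculture 3 h, 37°C, closed tubes) with compound at 20 µM or DMSO, then seeded on MDCK cells in HEPES-DMEM, MOI 10:1. Gentamicin 50 µg/ml for 45 min; cells lysed at 2 h with 0.5% deoxycholate; invasion = CFU at 2 h / CFU seeded, as percentage of input.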
# Salmonella typhimurium [3] = experiment: Inhibition of Salmonella enterica serovar Typhimurium TT16729 invasion in MDCK cells at 20 uM by gentamycin protection assay; type: functional, organism-based; settings: Salmonella enterica subsp. enterica serovar Typhimurium; outline: as §1
# Salmonella typhimurium [4] = experiment: Antibacterial activity against Salmonella enterica serovar Typhimurium TT16729 motility assessed as reduction of swimming zone on soft agar plates at 40 uM; type: functional, Salmonella enterica subsp. enterica serovar Typhimurium
# Outline: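 Swimming motility on soft agar (tryptone 10 g/liter, NaCl 5 g/liter, 0.3% agar) prepared 1 day ahead, compound at 40 µM final; 20 µl overnight culture inoculated into agar; zone diameter read after 8 h at 37°C.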
# Salmonella typhimurium [5] = experiment: Antibacterial activity against Salmonella enterica serovar Typhimurium TT16729 assessed as reduction in expression of bacterial cell bound flagellin at 80 uM by SDS-PAGE; type: functional, organism-based; settings: Salmonella enterica subsp. enterica serovar Typhimurium
# Outline: (§2)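 Bacteria grown 16–18 h in LB with compound (40 or 80 µM) or DMSO; flagellin released by 150 mM NaCl/10 mM HCl for 5 min at room temperature, bacteria removed by centrifugation, supernatant proteins TCA-precipitated and run on 9% SDS-PAGE; loading normalized by OD600.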
# Salmonella typhimurium [6] = experiment: Antibacterial activity against Salmonella enterica serovar Typhimurium TT16729 assessed as reduction in expression of bacterial cell bound flagellin at 40 uM by SDS-PAGE; type: functional, organism-based; settings: Salmonella enterica subsp. enterica serovar Typhimurium; outline: as §2
# Salmonella typhimurium [7] = experiment: Antibacterial activity against Salmonella enterica serovar Typhimurium 14028 assessed as increase in sseJ-HA fusion protein secretion in bacterial cell containing fraction at 20 and 40 uM by immunoblotting; type: functional, organism-based; settings: Salmonella enterica subsp. enterica serovar Typhimurium
# Outline: (§3)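 Strain 14028 grown overnight in low-pH minimal medium MM5.8 (SPI2-inducing) with compound or DMSO control; whole cells, hexadecane-extractable fraction and cell-free supernatant separated, volumes normalized by OD600, supernatant proteins TCA-precipitated; SseJ-HA detected by immunoblot on 12% SDS-PAGE with anti-HA monoclonal antibody (1:1,000) and chemiluminescence.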
# Salmonella typhimurium [8] = experiment: Antibacterial activity against Salmonella enterica serovar Typhimurium 14028 in mouse RAW264.7 cells assessed as reduction of intracellular bacterial replication at 40 uM after 16 hrs; type: functional, organism-based; settings: Salmonella enterica subsp. enterica serovar Typhimurium
# Outline: (§4)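 RAW264.7 cells in RPMI/10% FBS infected at MOI 10:1 with LB-agar-grown, mouse-serum-opsonized bacteria; gentamicin 50 µg/ml for 45 min, then 10 µg/ml. Compound added to killing and maintenance media from 1 h postinfection onward. Hypotonic lysis at 2 and 16 h; growth yield = CFU 16 h / CFU 2 h.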
# Salmonella typhimurium [9] = experiment: Antibacterial activity against Salmonella enterica serovar Typhimurium TT16729 expressing SPI1 effector protein assessed as increase in beta-lactamase activity in cytosolic fraction at 20 uM by immunoblotting; type: functional, organism-based; settings: Salmonella enterica subsp. enterica serovar Typhimurium
# Outline: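 TT16729 carrying pAUN-1 (SipB–β-lactamase fusion) grown to invasiveness in kanamycin LB, then 2 h in DMEM with kanamycin, L-glutamine and HEPES; compound 20 µM in all steps, DMSO control. Cells lysed (freeze-thaw, lysozyme 1 mg/ml 1 h 4°C, sonication), 5,000 x g clearing, then 50,000 x g 1 h. Cytosolic fraction assayed by nitrocefin (50 µg/ml, PBS) cleavage at A486, per min per OD600 or µg protein.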
# Salmonella typhimurium [10] = experiment: Antibacterial activity against Salmonella enterica serovar Typhimurium TT16729 in mouse RAW264.7 cells assessed as increase in nitric oxide level at 40 uM after 16 hrs; type: functional, organism-based; settings: Salmonella enterica subsp. enterica serovar Typhimurium
# Outline: (§5)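 Opsonized bacteria infect RAW264.7 macrophages (MOI 10:1, gentamicin protection); compound or DMSO present in media from 1 h postinfection. Nitrite accumulated in culture medium at 16 h postinfection measured with Griess reagent (OD525), converted to µM against sodium nitrite standards.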
# Salmonella typhimurium [11] = experiment: Antibacterial activity against Salmonella enterica serovar Typhimurium TT16729 assessed as decrease in transcription of lacZ-sipC at 40 uM; type: functional, organism-based; settings: Salmonella enterica subsp. enterica serovar Typhimurium
# Salmonella typhimurium [12] = experiment: Antibacterial activity against Salmonella enterica serovar Typhimurium TT16729 assessed as decrease in transcription of lacZ-prgH at 40 uM; type: functional, organism-based; settings: Salmonella enterica subsp. enterica serovar Typhimurium
# Salmonella typhimurium [13] = experiment: Antibacterial activity against Salmonella enterica serovar Typhimurium 14028 assessed as reduction in sseJ-HA fusion protein secretion in hexadecane extracted fraction at 20 and 40 uM by immunoblotting; type: functional, organism-based; settings: Salmonella enterica subsp. enterica serovar Typhimurium; outline: as §3
# Salmonella typhimurium [14] = experiment: Antibacterial activity against Salmonella enterica serovar Typhimurium 14028 in mouse RAW264.7 cells assessed as increase in nitric oxide level at 40 uM after 16 hrs; type: functional, organism-based; settings: Salmonella enterica subsp. enterica serovar Typhimurium; outline: as §5
# Salmonella typhimurium [15] = experiment: Antibacterial activity against Salmonella enterica serovar Typhimurium TT16729 assessed as decrease in spvA-lacZ expression at 40 uM; type: functional, organism-based; settings: Salmonella enterica subsp. enterica serovar Typhimurium
# Salmonella typhimurium [16] = experiment: Antibacterial activity against Salmonella enterica serovar Typhimurium TT16729 assessed as decrease in transcription of lacZ-hilA at 40 uM; type: functional, organism-based; settings: Salmonella enterica subsp. enterica serovar Typhimurium
# Salmonella typhimurium [17] = experiment: Antibacterial activity against Salmonella enterica serovar Typhimurium TT16729 in mouse RAW264.7 cells assessed as reduction of intracellular bacterial replication at 40 uM after 16 hrs; type: functional, organism-based; settings: Salmonella enterica subsp. enterica serovar Typhimurium; outline: as §4
# RAW264.7 = experiment: Effect on nitric oxide production in mouse RAW264.7 cells; type: functional, cell-based
# Salmonella typhimurium [18] = experiment: Antibacterial activity against Salmonella enterica serovar Typhimurium 14028 assessed as inhibition of sseJ-HA fusion protein secretion by immunoblotting; settings: Salmonella enterica subsp. enterica serovar Typhimurium
# Salmonella typhimurium [19] = experiment: Antibacterial activity against Salmonella enterica serovar Typhimurium TT16729 expressing SPI1 effector protein assessed as localization of SipB-beta-lactamase fusion protein in osmotic shock sample at 20 uM by immunoblotting; type: functional, organism-based; settings: Salmonella enterica subsp. enterica serovar Typhimurium
# Salmonella typhimurium [20] = experiment: Antibacterial activity against Salmonella enterica serovar Typhimurium TT16729 in mouse RAW264.7 cells assessed as increase in intracellular bacterial replication at 40 uM after 16 hrs; type: functional, organism-based; settings: Salmonella enterica subsp. enterica serovar Typhimurium; outline: as §4
# Salmonella typhimurium [21] = experiment: Antibacterial activity against Salmonella enterica serovar Typhimurium 14028 in mouse RAW264.7 cells assessed as reduction of nitric oxide level at 40 uM after 16 hrs; type: functional, organism-based; settings: Salmonella enterica subsp. enterica serovar Typhimurium; outline: as §5
# Salmonella typhimurium [22] = experiment: Antibacterial activity against Salmonella enterica serovar Typhimurium TT16729 infected mouse RAW264.7 cells assessed as increase in nitric oxide level at 40 uM after 16 hrs in presence of tetracyclin; type: functional, organism-based; settings: Salmonella enterica subsp. enterica serovar Typhimurium
# Outline: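 RAW264.7 cells infected with opsonized strain TT16729 (MOI 10:1, gentamicin protection), compound in medium from 1 h postinfection; bacterial protein synthesis blocked with tetracycline at 2 h postinfection. Medium nitrite measured at 16 h by Griess reagent (OD525) against sodium nitrite standards.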
SMILES,Activity (MDCK),Activity (Salmonella typhimurium [1]),Activity (Salmonella typhimurium [2]),Activity (Salmonella typhimurium [3]),Activity (Salmonella typhimurium [4]) [cm],also measured
O=C(N/N=C/c1ccc(O)c(O)c1O)c1ccccc1,Non-toxic,inactive,Active,Active,3.3,
NC(=O)C(=O)N/N=C/c1cc(Br)ccc1O,Non-toxic,inactive,Active,Active,1.7,Activity (Salmonella typhimurium [5]): Active; Activity (Salmonella typhimurium [6]): Active
O=C(N/N=C/c1cc(Br)cc(Br)c1O)c1ccc([N+](=O)[O-])cc1,Non-toxic,inactive,Active,Active,2.9,
O=C(N/N=C/c1cc(Br)cc(Br)c1O)c1cccnc1,Non-toxic,inactive,Active,Active,2.7,Activity (Salmonella typhimurium [7]): inactive; Activity (Salmonella typhimurium [8]): Active; Activity (Salmonella typhimurium [9]): Active; Activity (Salmonella typhimurium [10]): Active; Activity (Salmonella typhimurium [11]): Active; Activity (Salmonella typhimurium [12]): Active; Activity (Salmonella typhimurium [13]): Active; Activity (Salmonella typhimurium [14]): Active; Activity (Salmonella typhimurium [15]): Active; Activity (Salmonella typhimurium [16]): Active; Activity (Salmonella typhimurium [17]): Active; Activity (RAW264.7): inactive; Activity (Salmonella typhimurium [18]): Active; Activity (Salmonella typhimurium [19]): inactive
CCOc1cccc(/C=N/NC(=O)C(N)=O)c1O,Non-toxic,inactive,Active,Active,2.7,Activity (Salmonella typhimurium [5]): inactive
O=C(N/N=C/c1cc(Cl)cc(Cl)c1O)c1ccccc1,Non-toxic,inactive,Active,Active,2.7,
O=C(N/N=C/c1ccc(O)c(O)c1O)c1ccco1,Non-toxic,inactive,Active,Active,2.9,
O=C(N/N=C/c1cc(Br)ccc1O)c1cccnc1,Non-toxic,inactive,Active,Active,2.4,Activity (Salmonella typhimurium [6]): Active
O=C(N/N=C/c1c(O)ccc2ccccc12)c1ccc(Cl)cc1,Non-toxic,inactive,Active,Active,3.1,Activity (Salmonella typhimurium [7]): inactive; Activity (Salmonella typhimurium [20]): Active; Activity (Salmonella typhimurium [21]): Active; Activity (Salmonella typhimurium [13]): Active; Activity (RAW264.7): inactive; Activity (Salmonella typhimurium [18]): Active; Activity (Salmonella typhimurium [22]): Active
